Experimental data from ChEMBL document CHEMBL1138522, “A novel small-molecule inhibitor of the avian influenza H5N1 virus determined through computational screening against the neuraminidase” (J Med Chem, 2009).
Activity calls are given as the source filed them. The rule behind the calls is not given here. Residues, ends and D or L forms follow the SMILES beside them. *: point of attachment. Cbz = O=C(OCc1ccccc1)*

Key:
[1] = tested on: Influenza A virus; test: Antiviral activity against influenza A virus H1N1 A/HK/54/98 in MDCK cells assessed as inhibition of viral replication after 48 hrs by hemagglutinination assay; type: functional, organism-based
In short: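 H1N1 A/HK/54/98 infected MDCK cells at moi 2 for 30 min, then washed once with PBS. Cells were refed with serum-free medium containing TPCK-trypsin plus compound. Supernatant was collected 48 h post-infection and viral titre was read by hemagglutination assay.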

[2] = tested on: Influenza A virus; test: Antiviral activity against Influenza A virus (A/Viet Nam/1203/2004(H5N1)) in MDCK cells assessed as inhibition of viral replication after 48 hrs by hemagglutinination assay; type: functional, organism-based
[3] = Cytotoxicity against primary human blood macrophages after 48 hrs by MTT assay; type: cell-based; conditions: macrophage
In short: (§1)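 Primary human blood macrophages or MDCK cells were incubated 48 h with DMSO-dissolved compound; viability by MTT assay. DMSO-treated cells served as solvent controls.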

[4] = tested on: MDCK; test: Cytotoxicity against MDCK cells after 48 hrs by MTT assay; type: cell-based, Canis lupus familiaris; conditions: dog; in short: as §1
[5] = tested on: Influenza A virus; test: Antiviral activity against influenza A virus H1N1 A/HK/54/98 in MDCK cells assessed as inhibition of viral replication at 100 uM after 18 hrs by transmission electron microscopy; type: functional, organism-based
In short: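 MDCK cells were infected with H1N1 at moi 2, then treated with compound at 100 µM, with DMSO controls. At 18 h post-infection, cells were fixed in 2.5% glutaraldehyde in 0.1 M cacodylate (pH 7.4), post-fixed in 1% osmium tetroxide, and embedded in epoxy. 100 nm sections were examined by TEM for surface virions.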

[6] = tested on: Influenza A virus; test: Antiviral activity against Influenza A virus (A/Viet Nam/1203/2004(H5N1)) in MDCK cells assessed as inhibition of viral replication at 100 uM after 18 hrs by transmission electron microscopy; type: functional, organism-based
[7] = tested on: Influenza A virus; test: Antiviral activity against Influenza A virus (A/Viet Nam/1203/2004(H5N1)) in MDCK cells assessed as inhibition of virus-induced cytopathic effect after 48 hrs by crystal violet staining; type: functional, organism-based
[8] = tested on: Mus musculus; test: Toxicity in mouse assessed as survival up to 400 mg/kg; type: organism-based; design: dose 400 mg/kg; conditions: in vivo
[9] = tested on: Influenza A virus; test: Antiviral activity against influenza A virus H1N1 A/HK/54/98 in MDCK cells assessed as inhibition of virus-induced cytopathic effect after 48 hrs by crystal violet staining; type: functional, organism-based
In short: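 H1N1 A/HK/54/98 infected MDCK cells at moi 2, with compound over a range of concentrations; supernatant taken at 48 h. Serial 2-fold dilutions were adsorbed 1 h onto MDCK cells (2 × 10^4/well), then incubated 4 days in MEM with 1 µg/mL TPCK-trypsin. CPE was read by formaldehyde fixation and crystal violet staining; TCID50 by Reed-Muench. Three independent experiments.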

[10] = molecular target: Neuraminidase (Influenza A virus) (UniProt B4URF0); test: Inhibition of influenza A virus H1N1 neuraminidase catalytic activity at 100 uM
In short: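 Chemiluminescent NA-Star kit using H1N1 virus (TCID50 2 × 10^7/mL, diluted 5-fold) as enzyme source. Virus was preincubated with compound, in triplicate, 20 min at 37 °C. 1:1000-diluted substrate was then added for 30 min at room temperature, followed by accelerator and an immediate luminescence read.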

With `O=C(Nc1ccn(C2CCC(COC(c3ccccc3)(c3ccccc3)c3ccccc3)O2)c(=O)n1)c1ccccc1` (centres undefined) the Activity [1] was “inactive”, the Activity [2] was “inactive” and the Activity [3] was 0.8 µM.
In the case of `Cc1nc(Nc2ccccc2)sc1C(=O)CC(=O)C(=O)NC1C2CC3CC(C2)CC1C3` (centres undefined), the Activity [4] is reported as 1.5 µM, the Activity [1] is reported as “inactive” and the Activity [2] is reported as “inactive”. For the same compound, the Activity [3] was 1.1 µM.
In the case of `CNC(=N)Nc1ccc(C(=O)O)cc1.O=S(=O)(O)O`, the Activity [1] is reported as “inactive”, the Activity [2] is reported as “inactive” and the Activity [3] is reported as 0.7 µM.
In the case of `CCOC(=O)CNC(=O)CCC(NS(=O)(=O)c1ccc(C)cc1)C(=O)O` (centres undefined), the Activity [1] is reported as “inactive”, the Activity [2] is reported as “inactive” and the Activity [3] is reported as 0.8 µM.
For `CCOC(=O)C1=C[C@@H](OC(CC)CC)[C@H](NC(C)=O)[C@@H](N)C1`, the Activity [1] was “Active”, the Activity [5] was “Active” and the Activity [2] was “Active”. The Activity [6] was “Active”.
With `O=C(O)c1ccccc1C(=O)Nc1cc2c(cc1Br)-c1ccccc1C2=O` the Activity [4] was 1.1 µM, the Activity [1] was “inactive” and the Activity [2] was “inactive”. It also gave an Activity [3] of 10 µM.
In the case of `C/C(=C\C(=O)N1c2ccccc2CC1c1c[nH]c2ccccc12)C(=O)O` (centres undefined), the Activity [4] is reported as 1.2 µM, the Activity [1] is reported as “inactive” and the Activity [2] is reported as “inactive”. It also gave an Activity [3] of 1 µM.
In the case of `Nc1nc(=O)c2cc(NCc3ccc(C(=O)NC(CCC(=O)O)C(=O)O)cc3)ccc2[nH]1` (centres undefined), the Activity [4] is reported as 1.2 µM, the Activity [1] is reported as “inactive” and the Activity [2] is reported as “inactive”. It also gave an Activity [3] of 0.9 µM.
In the case of `CC[C@H](C)[C@H](NC(=O)[C@H](C)NC(=O)OCc1ccccc1)C(=O)O` (Cbz-Ala-Ile-OH), the Activity [1] is reported as “inactive”, the Activity [2] is reported as “inactive” and the Activity [3] is reported as 1 µM.
In the case of `Nc1nc(=O)c2cc(CSc3ccc(C(=O)NC(CCC(=O)O)C(=O)O)cc3)ccc2[nH]1` (centres undefined), the Activity [1] is reported as “inactive” and the Activity [2] is reported as “inactive”.
In the case of `O=C(O)CCC(=O)CCC(=O)c1ccc2ccccc2c1`, the Activity [4] is reported as 1 µM, the Activity [1] is reported as “inactive” and the Activity [2] is reported as “inactive”. For the same compound, the Activity [3] was 1.1 µM.
With `C[C@H](NC(=O)OCc1ccccc1)C(=O)N[C@@H](Cc1c[nH]c2ccccc12)C(=O)O` (Cbz-Ala-Trp-OH) the Activity [1] was “inactive”, the Activity [2] was “inactive” and the Activity [3] was 0.9 µM.
For `O=C(O[C@H](C(=O)O)[C@H](OC(=O)c1ccccc1)C(=O)O)c1ccccc1`, the Activity [4] was 0.7 µM, the Activity [1] was “inactive” and the Activity [2] was “inactive”. It also gave an Activity [3] of 1.1 µM.
For `Nc1nc(O)c2cc(CSc3ccc(C(=O)NC(CCC(=O)O)C(=O)O)cc3)ccc2n1` (centres undefined), the Activity [4] was 1.1 µM and the Activity [3] was 1.1 µM.
In the case of `O=C(O)CCC(=O)NCC1CCCC(CNC(=O)CCC(=O)O)C1` (centres undefined), the Activity [4] is reported as 1.3 µM, the Activity [1] is reported as “inactive” and the Activity [2] is reported as “inactive”. It also gave an Activity [3] of 0.9 µM.
In the case of `O=C(/C=C/c1ccc(O)c(O)c1)NCC(=O)NC(Cc1ccccc1)C(=O)O` (centres undefined), the Activity [4] is reported as 2.2 µM, the Activity [1] is reported as “inactive” and the Activity [2] is reported as “inactive”. It also gave an Activity [3] of 1.1 µM.
With `O=C(O)C(Cc1ccc(O)cc1)c1ccc(C(Cc2ccc(O)cc2)C(=O)O)cc1` (centres undefined) the Activity [1] was “inactive”, the Activity [2] was “inactive” and the Activity [3] was 0.1 µM.
In the case of `CCOC(=O)C(O)C(=O)OCc1ccc2ccccc2n1` (centres undefined), the Activity [4] is reported as 1.4 µM, the Activity [1] is reported as “inactive” and the Activity [2] is reported as “inactive”. The Activity [3] was 1 µM.
With `Cc1nc(N)nc(O)c1CCCNc1ccc(/C=C/C(=O)CCl)cc1` the Activity [4] was 2.2 µM, the Activity [7] was “Dose-dependent effect” and the Activity [8] was “Non-toxic”. For the same compound, the Activity [1] was “Active”, the Activity [5] was “Active” and the Activity [2] was “Active”. The Activity [9] was “Dose-dependent effect”, the Activity [3] was 1.1 µM and the Activity [10] was “Active”. For the same compound, the Activity [6] was “Active”.
In the case of `O=C(O)CCCCCNC(=O)OCc1ccccc1`, the Activity [4] is reported as 1.5 µM, the Activity [1] is reported as “inactive” and the Activity [2] is reported as “inactive”. For the same compound, the Activity [3] was 0.9 µM.
With `Cc1cccc(OC(=O)Nc2ccc(C(=O)O)c(O)c2)c1` the Activity [4] was 2.3 µM, the Activity [1] was “inactive” and the Activity [2] was “inactive”. It also gave an Activity [3] of 1 µM.
In the case of `Cc1ccccc1OC(=O)Nc1ccc(C(=O)O)c(O)c1`, the Activity [4] is reported as 1.7 µM, the Activity [1] is reported as “inactive” and the Activity [2] is reported as “inactive”. It also gave an Activity [3] of 0.9 µM.
